From ChEMBL document CHEMBL5226368, “1H NMR-Based Biochemometric Analysis of Morus alba Extracts toward a Multipotent Herbal Anti-Infective” (J Nat Prod, 2023)
Active and inactive are the calls of the source.

Legend:
Type in all cases: functional, organism-based
Conditions in all cases: dose 1-10 µM
Influenza A virus [1] = assay: Antiviral activity against oseltamivir resistant Influenza A virus A/1690/19 (H1N1) infected in MDCK cells assessed as reduction in plaque number at 1 to 10 uM pre-infected with cell for 1 hrs followed by compound addition and measured after 72 hrs by plaque reduction assay
Method in brief: (§1)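 Confluent MDCK monolayers were inoculated at 37 °C for 1 h with virus suspension, either alone or with serial half-log sample dilutions (1, 3.16, 10), in duplicate. The inoculum was aspirated and replaced with serum-free test medium containing 2 µg/mL trypsin, 0.4% agar and the same sample concentrations. Plaques were counted and IC50 was derived by a four-parameter logistic fit (n = 3).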

Influenza A virus [2] = assay: Antiviral activity against oseltamivir resistant Influenza A virus A/1519/19 (H1N1) infected in MDCK cells assessed as reduction in plaque number at 1 to 10 uM pre-infected with cell for 1 hrs followed by compound addition and measured after 72 hrs by plaque reduction assay; method in brief: as §1
Influenza A virus [3] = assay: Antiviral activity against oseltamivir resistant Influenza A virus A/2588/19 (H3N2) infected in MDCK cells assessed as reduction in plaque number at 1 to 10 uM pre-infected with cell for 1 hrs followed by compound addition and measured after 72 hrs by plaque reduction assay; method in brief: as §1
Influenza B virus [4] = assay: Antiviral activity against oseltamivir resistant Influenza B virus B/2791/18 (Victoria) infected in MDCK cells assessed as reduction in plaque number at 1 to 10 uM pre-infected with cell for 1 hrs followed by compound addition and measured after 72 hrs by plaque reduction assay; method in brief: as §1
Influenza B virus [5] = assay: Antiviral activity against oseltamivir resistant Influenza B virus B/3449/18 (Yamagata) infected in MDCK cells assessed as reduction in plaque number at 1 to 10 uM pre-infected with cell for 1 hrs followed by compound addition and measured after 72 hrs by plaque reduction assay; method in brief: as §1

Measured: Activity

CC(C)=CCCC1=C[C@H](c2c(O)cc3c(c2O)C(=O)C[C@@H](c2ccc(O)cc2O)O3)[C@@H](C(=O)c2ccc(O)cc2O)[C@H](c2ccc(O)cc2O)C1
active: all assays above

CC(C)=CC[C@]12Oc3cc(O)c([C@H]4C=C(C)C[C@H](c5ccc(O)cc5O)[C@H]4C(=O)c4ccc(O)cc4O)c(O)c3C(=O)[C@@]1(O)Oc1cc(O)ccc12 [SANGGENON C]
active: all assays above
